Here are results for 6 compounds from ChEMBL document CHEMBL1122936, “Facile synthesis of platelet-activating factor and racemic analogues containing unsaturation in the sn-1-alkyl chain” (1985).

What all share (format): functional
The species named for test [1] is Homo sapiens. Put plainly: Desensitizing action on human PMN degranulation response, in the presence of FMLP (17 nM) at the dose of 10 nM. A digest of the protocol: (§1)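 Human neutrophils (>96% PMN, <5 platelets/100 PMN, no erythrocytes) at 2.6×10^6 cells/mL in Hanks' buffer, 37 °C, 20 min. Preincubated 8 min with desensitizing agent in BSA, or BSA alone. Then cytochalasin B 5 μg/mL for 2–4 min, then challenge 5 min with 200 nM 1-O-hexadecyl PAF or 17 nM FMLP. Read-out is net β-glucuronidase release vs BSA-pretreated cells, 14 experiments, unpaired t-test.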

For test [2], the species on record is Homo sapiens. Put plainly: Effective dose for lysozyme release in human PMN was measured. In a few lines:
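Human PMN at 2.6×10^6 cells/mL in Hanks' buffer, 37 °C, 20 min. Cytochalasin B 5 μg/mL for 2–4 min, then racemic analogue challenge 5 min, on ice, spun 200g at 4 °C. Net lysozyme release = % of total minus unstimulated release. ED10 extrapolated for 10% net release from curves averaged over ≥5 dose-response experiments.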

For test [3], the species on record is Homo sapiens. Put plainly: Desensitizing action on human PMN degranulation response, in the presence of PAF (200 nM) at the dose of 10 nM. A digest of the protocol: as §1
A further test is filed under the species Oryctolagus cuniculus. Kind of test: Effective dose for [14C]5-HT release in prelabeled rabbit platelets was measured. Particulars: read-out: ED50 (the source's name). A digest of the protocol: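 Rabbit platelet-rich plasma labeled with [14C]serotonin 1.0 μCi/mL, 37 °C, 15 min. Washed twice, then 5×10^7 platelets/0.2 mL in citrate-free Tyrode's (pH 7.3) with 1 mM Ca2+, 37 °C, 20 min. Challenged 1 min, stopped with formalin on ice, supernatant label counted as % of total cellular label. ED50 extrapolated for 50% release from curves averaged over ≥5 dose-response experiments.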

The species named for test [4] is Homo sapiens. Put plainly: Desensitizing action on human PMN degranulation response, in the presence of FMLP (17 nM) at the dose of 17 nM. A digest of the protocol:
as §1

The species named for test [5] is Homo sapiens. Kind of test: Desensitizing action on human PMN degranulation response, in the presence of PAF (200 nM) at the dose of 17 nM. A digest of the protocol:
as §1

For test [6], the species on record is Homo sapiens. Kind of test: Desensitizing action on human PMN degranulation response, in the presence of PAF (200 nM) at the dose of 60 nM. In a few lines: as §1
The species named for test [7] is Homo sapiens. Kind of test: Desensitizing action on human PMN degranulation response, in the presence of FMLP (17 nM) at the dose of 60 nM. A digest of the protocol: as §1
Test [8] is filed under the species Homo sapiens. Put plainly: Desensitizing action on human PMN degranulation response, in the presence of FMLP (17 nM) at the dose of 9 nM. In a few lines: as §1
The species named for test [9] is Homo sapiens. Kind of test: Desensitizing action on human PMN degranulation response, in the presence of PAF (200 nM) at the dose of 9 nM. In a few lines: as §1
For test [10], the species on record is Homo sapiens. Put plainly: Desensitizing action on human PMN degranulation response, in the presence of PAF (200 nM) at the dose of 8 nM. A digest of the protocol: (§2)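 Human neutrophils (>96% PMN, <5 platelets/100 PMN, no erythrocytes) in Hanks' buffer at 2.6×10^6 cells/mL, 37 °C, 20 min; preincubated 8 min with desensitizing agent (in BSA) or BSA alone, then cytochalasin B 5 μg/mL for 2–4 min, challenged 5 min (200 nM PAF or 17 nM FMLP). Supernatant assayed for net β-glucuronidase release, 14 experiments; unpaired t-test versus BSA.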

For test [11], the species on record is Homo sapiens. Kind of test: Desensitizing action on human PMN degranulation response, in the presence of FMLP (17 nM) at the dose of 8 nM. A digest of the protocol: as §2

For `CCCCCC/C=C\CCCCCCCCOCC(COP(=O)([O-])OCC[N+](C)(C)C)OC(C)=O` (configuration not stated), the Degranulating activity turned out to be 29.5 in the test filed under Homo sapiens [1] and 1.4 in the test filed under Homo sapiens [3]. In the test filed under Homo sapiens [2], the ED10 amounted to 10000 pM. Besides, the EC50 in the test filed under Oryctolagus cuniculus was found to be 500 pM.
On the same counts, the results for `CCCCCCCC/C=C\CCCCCCCCOCC(COP(=O)([O-])OCC[N+](C)(C)C)OC(C)=O` (configuration not stated) are 28.2, 0.3, 13000 pM and 400 pM.
Consider `CSCC[C@H](NC=O)C(=O)N[C@@H](CC(C)C)C(=O)N[C@@H](Cc1ccccc1)C(=O)O`, for which the Degranulating activity in the test filed under Homo sapiens [4] was determined as 6.2; in the test listed under Homo sapiens [5] it was 11.9.
`CCCCCCCCCCCCCCCCCCOCC(COP(=O)([O-])OCC[N+](C)(C)C)OC(C)=O` (configuration not stated) returned an ED10 in the test listed under Homo sapiens [2] of 60000 pM. Also, the results for the Degranulating activity in the test listed under Homo sapiens [6] and in the test filed under Homo sapiens [7] were -1.2 and 22, respectively. Besides, in the test listed under Oryctolagus cuniculus, the EC50 amounted to 800 pM.
With `CCCCC/C=C\C/C=C\CCCCCCCCOCC(COP(=O)([O-])OCC[N+](C)(C)C)OC(C)=O` (configuration not stated), the ED10 in the test listed under Homo sapiens [2] turned out to be 9000 pM. Further, the values for the Degranulating activity in the test filed under Homo sapiens [8] and in the test listed under Homo sapiens [9] were 26.3 and 0.1, respectively. Further, the EC50 in the test filed under Oryctolagus cuniculus was 300 pM.
In the test filed under Homo sapiens [2], `CCCCCCCCCCCCCCCCOCC(COP(=O)([O-])OCC[N+](C)(C)C)OC(C)=O` (configuration not stated) [PLATELET ACTIVATING FACTOR] yielded an ED10 of 8000 pM. Besides, the Degranulating activity is -0.2 in the test listed under Homo sapiens [10] and 23.6 in the test filed under Homo sapiens [11]. Moreover, the EC50 in the test listed under Oryctolagus cuniculus was determined as 200 pM.
